# Compound activity as filed in PubChem BioAssay.
# Rows were chosen to be rich in hits. Some 2.7% of all compounds tested hit in one or more screens of this group.
# NadD block = NadD (S. aureus) enzyme inhibition. AID 602399. inhibition, % at 20 µM. purified NadD enzyme, colorimetric absorbance read-out. actives 0.78% (n = 360,000); in the data active = inhibition above about 26%
# HNF4A DNA FP = change in binding of human HNF4 alpha to DNA; P41235; HNF4a-FITC DNA binding, fluorescence polarization, 1 h; activity change, % at 10 µM; actives 0.3% (n = 360,000); in the data active = activity change above about 30%, passing the limit was not always enough
# Target sequence (P41235 whole entry, looked up): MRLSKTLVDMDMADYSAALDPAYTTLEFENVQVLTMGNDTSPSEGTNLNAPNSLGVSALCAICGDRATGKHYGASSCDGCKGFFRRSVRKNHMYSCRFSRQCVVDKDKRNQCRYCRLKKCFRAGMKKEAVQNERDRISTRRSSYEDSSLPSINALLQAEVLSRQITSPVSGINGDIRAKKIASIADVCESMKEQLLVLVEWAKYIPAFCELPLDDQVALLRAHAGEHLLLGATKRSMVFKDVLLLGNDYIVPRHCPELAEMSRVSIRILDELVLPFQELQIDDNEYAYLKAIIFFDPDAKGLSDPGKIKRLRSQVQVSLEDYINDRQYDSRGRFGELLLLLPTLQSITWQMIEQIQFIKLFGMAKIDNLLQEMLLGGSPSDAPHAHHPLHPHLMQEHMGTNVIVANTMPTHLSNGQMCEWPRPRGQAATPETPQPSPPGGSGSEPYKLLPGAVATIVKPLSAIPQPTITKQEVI
# Rpn11 inh = blocks the human proteasome subunit Rpn11 | human 26S proteasome, Ub4-pepOG fluorescence polarization; 20S core pre-blocked with epoxomicin | inhibition, % at 20 µM | actives 0.59% (n = 360,000) | AID 588493;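 active = inhibition at 20 µM, scaled to each plate's controls, above about 33%, limit read from the data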
# CSN inh = inhibitors of human CSN-mediated cullin deneddylation | AID 651999 | inhibition, % at 12.5 µM | Q92905 | actives 0.38% (n = 360,000) | Purified CSN, SCF-Nedd8-OG deneddylation, fluorescence polarization;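 active = pattern-corrected inhibition above about 35%, with an unprinted fluorescence ratio check between 0.5 and 1.5, limit read from the data, passing the limit was not always enough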;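 note: 0% = enzyme with substrate and 100% = substrate without enzyme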
#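 Schedule: reaction 90 min, room temperature / Assay system: HEK293T-derived human Csn5 enzyme / Input: Csn5 at 0.24 nM final / Measure: inhibition of Csn5 cleavage, % / Control set: substrate-only high control, full reaction low control / Technique: fluorescence polarization of the substrate / Buffer or medium: Tris/NaCl/DTT buffer, pH 7.5 / Reagent: SCFSkp2-Nedd8OG substrate at 10 nM final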
# TPT1 inhibitor = inhibitors of Candida albicans tRNA 2'-phosphotransferase TPT1. inhibition, % at 5 µM. actives 0.81% (n = 300,000). recombinant caTPT1, FP RNA substrate dephosphorylation;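 active = inhibition above the mean of all tested compounds plus 3 SD, set per screening campaign, cut at about 24% in these data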;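 note: plate controls were DMSO alone for no effect and ferristatin control at 100 nM for full effect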
# PP1 counter = counter-screen for PP5 inhibitors: inhibitors of human PP1-alpha; P62136; purified PP1alpha, OMFP fluorescence; inhibition, % at 6.7 µM; actives 0.9% (n = 320,000); AID 2235;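 active = inhibition above the mean inhibition of all tested compounds plus 3 SD, computed separately for each screening campaign, cut at about 15% in these data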
# PP1 confirm = confirmation of human PP1 phosphatase inhibitors. AID 2358. actives 52% (n = 1,900). shares compounds with PP1 counter. inhibition, % at 6.7 µM. purified PP1alpha, OMFP substrate fluorescence;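 active = mean PP1 inhibition above a set limit taken from the earlier primary screen, cut at about 15% in these data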
# PP5 counter = inhibits human PP5 phosphatase in PP1 counter-screen; shares compounds with PP1 counter; purified PP5c, OMFP fluorescence; actives 4% (n = 1,900); AID 2360; inhibition, % at 6.7 µM;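 active = mean PP5 inhibition over triplicate wells above about 9.5% taken from the earlier PP1 screen, limit read from the data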
# The depositor's hits bear a star; / = no result given.
SMILES,NadD block,HNF4A DNA FP,Rpn11 inh,CSN inh,TPT1 inhibitor,PP1 counter,PP1 confirm,PP5 counter
C#CCOCCOCCOCCNc1nc(N2CCN(C(=O)CCCCCCCCCCNC(=O)[C@@H](CCSC)n3cc(CCO)nn3)CC2)nc(N2CCN(C(=O)CCCCCCCCCCNC(=O)[C@H](CCSC)n3cc(CCO)nn3)CC2)n1,2.0,0.8,-2.4,-3.6,-0.6,22.6*,3.9,2.0
O=C(Nc1nnc(-c2ccc(F)cc2)o1)c1cccc([N+](=O)[O-])c1,14.6,-0.9,-3.5,-1.6,-1.2,18.9*,16.5*,3.1
O=C(N/N=C/c1cc(Br)cc([N+](=O)[O-])c1O)c1ccc(NC(=O)c2ccc(F)cc2)cc1,53.9*,-15.8,32.4,21.6,3.8,21.7*,35.1*,0.2
Cn1cccc1-c1cc(C(=O)N/N=C/c2cc(Br)ccc2O)[nH]n1,17.3,5.8,7.7,9.1,-0.1,21.1*,22.5*,-3.7
N#Cc1ccccc1NC(=O)COC(=O)/C=C/c1cn(-c2ccccc2)nc1-c1ccc(Cl)cc1,7.6,1.6,-3.3,8.8,/,/,/,/
COC(=O)C1(C)NC(c2ccccc2F)C2C(=O)N(c3ccccc3)C(=O)C21 (centres undefined),-4.3,2.0,-3.6,-1.8,0.7,-6.2,/,/
O=C(NCc1ccc(Cl)cc1)c1cc(-c2cccs2)on1,-5.1,-2.2,9.5,-0.5,2.0,21.2*,25.0*,-2.5
Cc1cc(C(=O)Cn2cnc3cc(F)ccc3c2=O)c(C)n1C1CC1,3.4,2.5,-4.6,3.1,/,/,/,/
CCOC(=O)/C(=C\c1ccccc1)C(=O)CCN1CCOCC1,3.9,5.2,2.1,-1.6,/,/,/,/
C=CCNC(=S)N1CCN(c2cc3c(cc2F)c(=O)c(C(=O)O)cn3CC)CC1,-4.8,1.3,-21.6,2.6,-0.1,19.7*,8.5,-4.3
CCN(CC(=O)NCc1ccc(F)cc1)C(=O)c1ccc2c(c1)OCO2,-3.2,-0.4,-0.4,-6.1,/,-2.0,/,/
Cc1cccc(/C=N/NC(=O)c2cc(-c3cccnc3)nc3ccccc23)c1,-8.0,0.1,1.0,-4.5,-4.7,77.7*,-2.0,-1.4
CCCCOC(=O)Cn1c(=O)n(CC(=O)OCCCC)c2ccccc21,0.4,0.6,-3.0,-3.3,-3.5,2.2,/,/
CC(=C\c1ccccc1)/C=C1/SC(=S)N(CCC(=O)Nc2ccccn2)C1=O,/,/,/,/,9.8,-11.8,/,/
CCOc1ccccc1N1CCN(CC(=O)Nc2ccnn2C2CCCC2)CC1,-1.6,-2.9,1.2,4.4,/,0.5,/,/
COc1ccc(NS(=O)(=O)c2ccc3c(c2)[C@H]2C=CC[C@H]2[C@@H](c2ccc(C(=O)O)cc2)N3)cc1,30.0*,-48.1,8.9,30.2,5.8,18.8*,5.6,-1.8
O=C(Nc1nnc(-c2ccc3c(c2)CCCC3)o1)c1ccccc1Cl,12.7,-1.4,4.9,3.3,1.7,25.5*,25.1*,1.6
C#CCOCCOCCOCCNc1nc(N2CCN(C(=O)[C@H]([C@@H](C)CC)n3cc([C@@H](N)CO)nn3)CC2)nc(N2CCN(C(=O)[C@H](Cc3cc4ccccc4[nH]3)n3cc([C@@H](N)Cc4ccc(O)cc4)nn3)CC2)n1,/,/,/,/,1.4,23.8*,-6.1,2.4
Cc1[nH]c2ccccc2c1/C=N/NC(=O)c1cccc(S(=O)(=O)Nc2ccccc2Cl)c1,12.8,10.2,19.8,-14.3,22.1,3.5,/,/
Cc1ccc2nc(N3C(=O)C(O)=C(C(=O)c4ccc(C)o4)C3c3ccc(O)cc3)sc2c1 (centres undefined),16.9,15.8,16.4,6.1,/,30.2*,21.4*,0.9
O=C(NC(=S)Nc1ccccc1F)C1CCCCC1,-6.9,4.3,-3.5,5.6,0.6,1.7,/,/
O=C(O)c1ccc(N/N=C/c2ccc(-c3cccc(Cl)c3)o2)cc1,0.4,0.6,9.9,7.2,3.0,5.4,/,/
CN(C)S(=O)(=O)c1ccc(SCC(=O)N2CC(=O)Nc3ccccc32)nc1,0.4,3.2,-1.1,-1.7,/,-2.5,/,/
CCOC(=O)Cc1cc(=O)n2[nH]c(-c3ccc(C)cc3)cc2n1,5.0,7.5,14.3,1.5,22.9,18.2*,10.3,1.1
CCN(C(=O)COC(=O)C1CC1C)c1c(N)n(Cc2ccccc2)c(=O)[nH]c1=O (centres undefined),3.0,-0.3,3.5,4.4,/,/,/,/
CCc1nc2ccc(C(=O)NCCC(C)C)cn2c1N(C)Cc1ccc(OC)cc1,-0.5,-0.2,-0.3,-1.8,/,/,/,/
